Reference: ChEMBL document CHEMBL4715831, “Design and synthesis of 2-((1H-indol-3-yl)thio)-N-phenyl-acetamides as novel dual inhibitors of respiratory syncytial virus and influenza virus A” (Eur J Med Chem, 2020)

Assays:
[1] = Cytotoxicity against HEK293T cells assessed as reduction in cell viability measured after 48 hrs by CCK8 assay; format: cell-based, HEK-293T; conditions: human
In short: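 293T cells treated for 48 h with six compound concentrations from 12.5 to 200 μM, with DMSO-only cells as control. CCK-8 then added for 1 h at 37 °C and OD read at 450 nm. Mean ± SD of three experiments.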

[2] = tested on: Respiratory syncytial virus; assay: Antiviral activity against GFP-fused wild-type RSV subgroup A Long infected in human HEp-2 cells measured 24 to 72 hrs post infection by fluorescence assay; format: functional, cell-based
In short: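 HEp-2 cells plated, then after 24 h infected with RSV-mGFP using 3-fold serially diluted inocula starting from 3 × 10^4 pfu/well. Compounds came from a 100 mM DMSO stock, diluted as indicated. RFU read at 479/517 nm at 24, 48 and 72 h post-infection, with non-infected cells as background. Mean ± SD of at least three experiments.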

[3] = Safety index, ratio of CC50 for human HEp-2 cells to EC50 for GFP-fused wild-type RSV subgroup A long infected in human HEp-2 cells; format: toxicity, cell-based; conditions: read-out: Ratio CC50/EC50
[4] = Cytotoxicity against human HEp-2 cells assessed as reduction in cell viability measured after 48 hrs by MTS assay; format: cell-based
In short: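 HEp-2 cells plated; after 24 h, compound added and cells incubated 48 h. MTS (2 mg/ml) then added for 3 h at 37 °C in 5% CO2 and absorbance read at 490 nm. Untreated control set as 100%.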

Influenza A virus [5] = assay: Antiviral activity against Influenza A virus A/WSN/33(H1N1) infected in human HEK293T cells measured after 24 hrs by Gaussia luciferase reporter gene method; format: functional, organism-based; conditions: A/WSN/1933(H1N1); for EC50: HEK-293T
In short: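 HEK293T cells carrying a Gaussia luciferase reporter that is activated by IAV, infected with A/WSN/33 (H1N1) for 1 h at room temperature, then cultured 24 h at 37 °C with serially diluted compound. Supernatant Gluc read with coelenterazine-h (16.7 μM in PBS) as 0.5-s photon counts. Normalized to control set as 100%; ribavirin positive control; three experiments.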

[6] = Safety index, ratio of CC50 for HEK293T cells to EC50 for antiviral activity against Influenza A virus A/WSN/33(H1N1) infected in human HEK293T cells; format: toxicity, cell-based; conditions: read-out: Ratio CC50/EC50
Influenza A virus [7] = assay: Antiviral activity against Influenza A virus A/WSN/33(H1N1) infected in human HEK293T cells assessed as inhibition of viral replication at 10 uM measured after 24 hrs by Gaussia luciferase reporter gene method relative to control; format: functional; conditions: A/WSN/1933(H1N1), HEK-293T
[8] = Antiviral activity against H3N2 infected in MDCK cells measured after 24 hrs by Gaussia luciferase reporter gene method; format: functional, cell-based, H3N2 subtype; conditions: Influenza A virus
In short: (§1)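 MDCK cells infected with IAV A/WSN/33 (H1N1) or H3N2 for 1 h at room temperature, then cultured in fresh DMEM with serially diluted compound for 24 h at 37 °C. Gluc activity in the medium read with coelenterazine-h (16.7 μM in PBS). Normalized to control set as 100%; ribavirin positive control; mean ± SD of three experiments.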

Influenza A virus [9] = assay: Antiviral activity against Influenza A virus A/WSN/33(H1N1) infected in MDCK cells measured after 24 hrs by Gaussia luciferase reporter gene method; format: functional, organism-based; conditions: A/WSN/1933(H1N1); in short: as §1

| SMILES | CC50 at 48 h [1] [µM] | EC50 [2] [µM] | selectivity ratio [3] | CC50 at 48 h [4] [µM] | EC50 (Influenza A virus [5]) [µM] | selectivity ratio [6] | inhibition at 10 µM (Influenza A virus [7]) [%] | EC50 [8] [µM] | Activity (Influenza A virus [5]) | EC50 (Influenza A virus [9]) [µM] | Activity [2] |
| --- | --- | --- | --- | --- | --- | --- | --- | --- | --- | --- | --- |
| CCOc1ccccc1NC(=O)CSc1c[nH]c2ccc(Cl)cc12 | 37.6 | 18.1 | 11.3 | 204 | 4.19 | 8.97 | – | – | – | – | – |
| Cn1cc(SCC(=O)Nc2c(Cl)cccc2Cl)c2ccccc21 | > 100 | 17.3 | 1.37 | 23.7 | 3.5 | > 28.6 | > 85 | 1.5 | Dose-dependent effect | 1.75 | – |
| Cn1cc(SCC(=O)Nc2ccc(Cl)cc2Cl)c2ccccc21 | > 100 | > 128 | – | > 1000 | 11.9 | > 8.38 | – | – | – | – | – |
| Cn1cc(SCC(=O)Nc2cc(Cl)ccc2Cl)c2ccccc21 | > 100 | > 128 | – | 76.9 | 15.8 | > 6.38 | – | – | – | – | – |
| O=C(CSc1c[nH]c2ncccc12)Nc1ccc(Cl)c(Cl)c1 | > 100 | > 128 | – | > 256 | 31.6 | > 3.1 | – | – | – | – | – |
| CCOc1ccccc1NC(=O)CSc1c[nH]c2cccc(Cl)c12 | 25.2 | 2.45 | 2.92 | 7.15 | 0.58 | > 41 | – | 2.33 | Dose-dependent effect | 2.67 | Dose-dependent effect |
| COc1ccc2[nH]cc(SCC(=O)Nc3ccc(Cl)c(Cl)c3)c2c1 | 61.8 | 16.6 | 2.79 | 46.4 | 15.5 | 4.19 | – | – | – | – | – |
| CCOc1ccccc1NC(=O)CSc1c[nH]c2cccc(OC)c12 | > 100 | 12.3 | 17.9 | 220 | 11.2 | > 8.8 | – | – | – | – | – |
| CCOc1ccccc1NC(=O)CSc1c[nH]c2ncccc12 | > 100 | > 128 | – | > 1000 | 31.4 | > 3.21 | – | – | – | – | – |
| CCOc1ccccc1NC(=O)CSc1c[nH]c2cc(OC)ccc12 | 88.2 | 23.1 | 1.53 | 35.2 | 4.48 | 15.4 | – | – | – | – | – |
| O=C(CSc1c[nH]c2cccc(Cl)c12)Nc1ccc(Cl)c(Cl)c1 | 34.7 | 25.3 | 1.09 | 27.7 | 5.72 | 5.95 | – | – | – | – | – |
| Cn1cc([S+]([O-])CC(=O)Nc2ccccc2Cl)c2ccccc21 (stereo unspecified) | > 100 | 12.3 | 7.89 | 97.4 | 29.8 | > 3.36 | – | – | – | – | – |
| Cn1cc([S+]([O-])CC(=O)Nc2ccc(Cl)cc2)c2ccccc21 (stereo unspecified) | > 100 | > 128 | – | 61.9 | 9.93 | > 10 | – | – | – | – | – |
| CCOc1ccccc1NC(=O)CSc1c[nH]c2c(Cl)cccc12 | > 100 | 4.46 | 58.8 | 262 | 1.75 | > 57.5 | – | 1.83 | – | 4.33 | – |
| COc1ccc2c(SCC(=O)Nc3ccc(Cl)c(Cl)c3)c[nH]c2c1 | 78.4 | 5.79 | 7.16 | 42.7 | 15.8 | 5 | – | – | – | – | Dose-dependent effect |
| Cn1cc(SCC(=O)Nc2cccc(Cl)c2)c2ccccc21 | > 100 | 23.9 | 0.79 | 18.9 | 9.98 | > 10 | – | – | – | – | – |
| O=C(CSc1c[nH]c2ccc(Cl)cc12)Nc1ccc(Cl)c(Cl)c1 | 42.7 | 9.95 | 3.54 | 35.2 | 7.62 | 5.53 | – | – | – | – | – |
| O=C(CSc1c[nH]c2cc(Cl)ccc12)Nc1ccc(Cl)c(Cl)c1 | 67.8 | 14 | 1.99 | 27.8 | 7.36 | 9.16 | – | – | – | – | – |
| Cn1cc(S(=O)(=O)CC(=O)Nc2cc(Cl)ccc2Cl)c2ccccc21 | > 100 | > 128 | – | > 1000 | 18 | > 6.72 | – | – | – | – | – |
| Cn1cc(SCC(=O)Nc2cccc(Cl)c2Cl)c2ccccc21 | > 100 | > 128 | – | > 1000 | 14 | > 7.26 | – | – | – | – | – |
| Cn1cc(S(=O)(=O)CC(=O)Nc2ccc(Cl)cc2Cl)c2ccccc21 | > 100 | > 128 | – | > 1000 | 33.7 | > 2.97 | – | – | – | – | – |
| Cn1cc(SCC(=O)Nc2ccc(Cl)cc2)c2ccccc21 | > 100 | > 128 | – | 31.4 | 9.82 | > 10.2 | – | – | – | – | – |
| Cn1cc(SCC(=O)Nc2ccc(Cl)c(Cl)c2)c2ccccc21 | > 100 | 12.5 | 2.45 | 30.5 | 0.64 | > 156 | > 85 | – | – | – | – |
| O=C(CSc1c[nH]c2c(Cl)cccc12)Nc1ccc(Cl)c(Cl)c1 | 49.1 | 18.1 | 1.81 | 32.8 | 10.4 | 4.69 | – | – | – | – | – |
| Cn1cc([S+]([O-])CC(=O)Nc2cccc(Cl)c2)c2ccccc21 (stereo unspecified) | > 100 | > 128 | – | > 1000 | 39.3 | > 2.55 | – | – | – | – | – |
| CCOc1ccccc1NC(=O)CSc1c[nH]c2c(OC)cccc12 | > 100 | 0.43 | 1.42 | 0.61 | 12.2 | > 8.24 | – | – | – | – | Dose-dependent effect |
| COc1cccc2[nH]cc(SCC(=O)Nc3ccc(Cl)c(Cl)c3)c12 | > 100 | > 128 | – | > 256 | 15.1 | > 6.61 | – | – | – | – | – |
| Cn1cc(SCC(=O)Nc2ccccc2Cl)c2ccccc21 | > 100 | > 128 | – | > 1000 | 27.9 | > 3.59 | – | – | – | – | – |
| COc1cccc2c(SCC(=O)Nc3ccc(Cl)c(Cl)c3)c[nH]c12 | > 100 | 17.3 | 2.28 | 39.5 | 13.8 | > 7.21 | – | – | – | – | – |
| Cn1cc(S(=O)(=O)CC(=O)Nc2cccc(Cl)c2Cl)c2ccccc21 | > 100 | 19.9 | 13.8 | 275 | 36.3 | > 2.75 | – | – | – | – | – |
